The text below walks through data of ChEMBL document CHEMBL3352378, “Novel carbazole inhibits phospho-STAT3 through induction of protein-tyrosine phosphatase PTPN6” (J Med Chem, 2014).

SMILES strings stand for the structures. Activity calls are given as the source filed them. The calls are words filed in the database; no cut-off is given here.

For series [1], the target named is Signal transducer and activator of transcription 3 (Homo sapiens) (UniProt P40763). Briefly: Inhibition of STAT3 in human Hs578T cells assessed as reduction of cyclin D1 mRNA expression at 0.3 to 1 uM after 24 hrs by RT-PCR analysis. To be noted: Hs-578T. In kind it is cell-based. An outline of the steps:
(§1)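 HS578T and SUM149PT cells treated for 24 h with increasing concentrations. Transcripts measured by RT-PCR, normalized to GAPDH as loading control.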

Series [2] has the same target. Put plainly: Inhibition of STAT3 in human SUM149PT cells assessed as reduction of cyclin D1 mRNA expression at 0.3 to 1 uM after 24 hrs by RT-PCR analysis. In kind it is cell-based. An outline of the steps:
as §1

Series [3] shares this target. Briefly: Inhibition of STAT3 in human Hs578T cells assessed as reduction of survivin mRNA expression at 0.3 to 1 uM after 24 hrs by RT-PCR analysis. In kind it is cell-based. Conditions: Hs-578T. An outline of the steps:
as §1

For series [4] the target is unchanged. Briefly: Inhibition of STAT3 in human SUM149PT cells assessed as reduction of survivin mRNA expression at 0.3 to 1 uM after 24 hrs by RT-PCR analysis. In kind it is cell-based. The procedure, abridged:
as §1

Series [5] has as its system Hs-578T. Put plainly: Induction of PTPN6 mRNA expression in human Hs578T cells after 24 hrs by RT-PCR analysis. In kind it is functional, cell-based. An outline of the steps: (§2)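 HS578T and SUM149PT cells given increasing concentrations for 24 h. PTPN6 mRNA measured by RT-PCR, with GAPDH as loading control.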
The subject of series [6] is SUM149PT. Put plainly: Induction of PTPN6 mRNA expression in human SUM149PT cells after 24 hrs by RT-PCR analysis. In kind it is functional, cell-based. The procedure, abridged:
as §2

Series [7] has as its target Tyrosine-protein phosphatase non-receptor type 6 (Homo sapiens) (UniProt P29350). Briefly: Induction of PTPN6 in human Hs578T cells assessed as inhibition of STAT3 phosphorylation at 3 uM after 16 hrs by Western blotting analysis in presence of pervanadate. Conditions: Hs-578T. In kind it is cell-based. An outline of the steps:
(§3)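 HS578T and SUM149PT cells treated for 16 h without or with increasing pervanadate as a phosphatase inhibitor; JAK1/2 inhibitor CP690550 run in parallel. Lysates immunoblotted for phospho-STAT3 (Y705), with β-actin as loading control.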

The target is the same in series [8]. Put plainly: Induction of PTPN6 in human SUM149PT cells assessed as inhibition of STAT3 phosphorylation at 3 uM after 16 hrs by Western blotting analysis in presence of pervanadate. In kind it is cell-based. The procedure, abridged:
as §3
A general note: In western blotting, separated proteins are transferred to a membrane and probed.

The test system of series [9] is Hs-578T. Put plainly: Induction of PTPN6 protein expression in human Hs578T cells transfected with control-siRNA after 24 hrs by Western blotting analysis. In kind it is functional, cell-based. An outline of the steps: (§4)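 HS578T cells transfected with 100 nM control or PTPN6 siRNA using Lipofectamine 2000 in serum-free medium. Medium with 20% FBS added after 4 h, and cells kept 3 days. Then treated with DMSO or compound for 24 h. PTPN6 and phospho-STAT3 immunoblotted and quantified by ImageJ densitometry.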

Series [10] concerns Hs-578T. Briefly: Induction of PTPN6 protein expression in human Hs578T cells transfected with PTPN6-siRNA after 24 hrs by Western blotting analysis. In kind it is functional, cell-based. An outline of the steps: as §4
Series [11] is described as follows: Drug uptake in human MDA-MB-231 cell cytoplasm at 10 uM after 1 hr by two-photon confocal microscopy. In kind it is ADME, cell-based. Conditions: mda-mb-231, 1 h. An outline of the steps: (§5)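 MDA-MB-231 cells grown overnight on fibronectin/[…]-coated slides, then given 10 μM compound or DMSO for 1 h. Cells washed with PBS and fixed in 4% formaldehyde. Two-photon excitation at 725 nm, emission collected through a 500–550 nm filter.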

The nature of series [12]: Drug uptake in human MDA-MB-231 cell nucleus at 10 uM after 1 hr by two-photon confocal microscopy. In kind it is ADME, cell-based. Conditions: mda-mb-231, 1 h. The procedure, abridged: as §5
Series [13] relates to A549. Put plainly: Antitumor activity against human A549 cells xenografted in athymic Balb/c nude mouse at 10 mg/kg, ip administered every other day for 27 days measured on day 5. Conditions: route intraperitoneal, read-out: TGI. In kind it is functional. An outline of the steps:
(§6)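 Male and female athymic nude mice (18–22 g) implanted subcutaneously in the right auxiliary region with 3×10^6 A549 cells. Mice were randomized into groups of five 3 days after implantation, and dosing started at about 50 mm³ tumor. Working solution 1 mg/mL in 10% Cremophore/3% PEG400/87% PBS; ip every other day, vehicle control. Caliper volume L×w×w/2, mean ± SEM, n = 5.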
Background: In xenograft studies the graft and the host belong to different species.

For series [14], the system named is A549. Briefly: Antitumor activity against human A549 cells xenografted in athymic Balb/c nude mouse at 10 mg/kg, ip administered every other day for 27 days measured on day 9. Conditions: route intraperitoneal, read-out: TGI. In kind it is functional. The procedure, abridged:
as §6

Series [15] relates to A549. Briefly: Antitumor activity against human A549 cells xenografted in athymic Balb/c nude mouse at 10 mg/kg, ip administered every other day for 27 days measured up to day 27. In kind it is functional. To be noted: 648 h, route intraperitoneal, read-out: TGI. The procedure, abridged: as §6
The subject of series [16] is Mus musculus. Put plainly: Toxicity in athymic Balb/c nude mouse xenografted with human SUM149 cells assessed as change in body weight at 10 to 30 mg/kg, ip administered every other day for 5 days. In kind it is organism-based. Conditions: in vivo, 120 h. Further details: dose 10-30 mg/kg, route intraperitoneal. An outline of the steps: (§7)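 SUM149 cells (3×10^6) implanted subcutaneously in the right auxiliary region of male and female athymic nude mice (18–22 g). Groups of five, randomized; dosed ip every other day at 10 or 30 mg/kg from 1 mg/mL Cremophore 10%/PEG400 3%/PBS vehicle, vehicle control. Tumor volume by caliper (L×w×w/2); body weight, appetite, activity and lethargy monitored.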

Series [17] relates to Mus musculus. Briefly: Toxicity in athymic Balb/c nude mouse xenografted with human SUM149 cells assessed as loss of appetite at 10 to 30 mg/kg, ip administered every other day for 5 days. In kind it is organism-based. Further details: dose 10-30 mg/kg, route intraperitoneal. Conditions: in vivo, 120 h. An outline of the steps: as §7
Series [18] deals with Mus musculus. Briefly: Toxicity in athymic Balb/c nude mouse xenografted with human SUM149 cells assessed as decreased activity at 10 to 30 mg/kg, ip administered every other day for 5 days. In kind it is organism-based. Further details: dose 10-30 mg/kg, route intraperitoneal. Conditions: in vivo, 120 h. An outline of the steps: as §7
Series [19] has as its system Mus musculus. Put plainly: Toxicity in athymic Balb/c nude mouse xenografted with human SUM149 cells assessed as lethargy at 10 to 30 mg/kg, ip administered every other day for 5 days. In kind it is organism-based. Further details: dose 10-30 mg/kg, route intraperitoneal. To be noted: in vivo, 120 h. An outline of the steps: as §7
Series [20] is described as follows: Antitumor activity against human SUM149 cells xenografted in athymic Balb/c nude mouse at 10 to 30 mg/kg, ip administered every other day for 5 days measured on day 5. In kind it is functional, SUM149PT. To be noted: dose mg/kg 10-30; route intraperitoneal. The procedure, abridged:
as §7

Series [21] can be described thus: Antitumor activity against human SUM149 cells xenografted in athymic Balb/c nude mouse assessed as PTPN6 upregulation at 30 mg/kg, ip administered every other day for 5 days measured on day 5 by Western blotting analysis. In kind it is functional, organism-based. More on the design: dose 30 mg/kg. To be noted: SUM149PT. The procedure, abridged: (§8)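 SUM149 subcutaneous xenografts in nude mice (n = 5), dosed ip every other day in Cremophore/PEG400/PBS vehicle. Tumors taken on day 5 were immunoblotted for PTPN6, STAT3 and pSTAT3, with GAPDH as control. PTPN6 quantified by densitometry with a one-tailed t test.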

The subject of series [22] is SUM149PT. Put plainly: Antitumor activity against human SUM149 cells xenografted in athymic Balb/c nude mouse assessed as reduction in pSTAT3 level at 30 mg/kg, ip administered every other day for 5 days measured on day 5 by Western blotting analysis. In kind it is functional, organism-based. More on the design: dose 30 mg/kg. An outline of the steps:
as §8

Signal transducer and activator of transcription 3 (Homo sapiens), sequence (P40763 whole entry): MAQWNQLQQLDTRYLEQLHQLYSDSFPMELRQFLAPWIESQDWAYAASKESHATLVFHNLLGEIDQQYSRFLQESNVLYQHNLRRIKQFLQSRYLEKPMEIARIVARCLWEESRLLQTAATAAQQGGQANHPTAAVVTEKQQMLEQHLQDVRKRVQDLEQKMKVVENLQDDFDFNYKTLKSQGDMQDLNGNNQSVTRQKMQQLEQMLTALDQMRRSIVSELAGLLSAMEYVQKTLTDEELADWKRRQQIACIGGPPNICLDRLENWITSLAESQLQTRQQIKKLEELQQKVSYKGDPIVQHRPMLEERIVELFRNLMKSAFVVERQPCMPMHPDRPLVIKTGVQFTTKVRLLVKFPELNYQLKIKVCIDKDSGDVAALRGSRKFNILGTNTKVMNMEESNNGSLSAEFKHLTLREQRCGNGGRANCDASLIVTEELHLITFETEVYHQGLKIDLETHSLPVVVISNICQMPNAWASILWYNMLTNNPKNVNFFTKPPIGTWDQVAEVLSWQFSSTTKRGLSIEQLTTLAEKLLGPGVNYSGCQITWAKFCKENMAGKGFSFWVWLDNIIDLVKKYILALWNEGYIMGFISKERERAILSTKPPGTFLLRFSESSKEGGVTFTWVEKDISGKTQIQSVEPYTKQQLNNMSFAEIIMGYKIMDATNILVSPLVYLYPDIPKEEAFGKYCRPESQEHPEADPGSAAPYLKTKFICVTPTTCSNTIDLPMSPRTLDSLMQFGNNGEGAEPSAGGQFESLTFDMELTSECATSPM
Tyrosine-protein phosphatase non-receptor type 6 (Homo sapiens), sequence (P29350 whole entry): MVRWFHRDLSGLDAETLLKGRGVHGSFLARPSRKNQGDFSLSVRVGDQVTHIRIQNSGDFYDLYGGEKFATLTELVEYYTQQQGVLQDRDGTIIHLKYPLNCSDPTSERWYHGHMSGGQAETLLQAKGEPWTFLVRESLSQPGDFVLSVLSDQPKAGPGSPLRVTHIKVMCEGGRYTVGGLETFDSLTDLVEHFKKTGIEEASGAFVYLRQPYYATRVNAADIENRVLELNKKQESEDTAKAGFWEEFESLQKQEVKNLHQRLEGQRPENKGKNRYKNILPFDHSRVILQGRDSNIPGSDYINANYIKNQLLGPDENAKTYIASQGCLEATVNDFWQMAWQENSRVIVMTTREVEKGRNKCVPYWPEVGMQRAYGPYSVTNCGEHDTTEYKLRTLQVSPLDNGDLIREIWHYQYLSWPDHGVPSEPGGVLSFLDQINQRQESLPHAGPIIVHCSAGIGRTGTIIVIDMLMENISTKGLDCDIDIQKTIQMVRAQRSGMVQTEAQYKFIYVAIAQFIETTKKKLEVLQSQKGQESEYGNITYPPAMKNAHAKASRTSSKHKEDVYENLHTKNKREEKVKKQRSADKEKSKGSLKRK

By TGI is commonly meant how far tumour growth fell short of that in controls. Low values mean little slowing of growth, high ones much slowing of growth. For `Cc1c(OS(=O)(=O)c2cccc3c(N(C)C)cccc23)ccc2c1[nH]c1cc(O)ccc12`, the inhibition entry in series [1], in series [2], in series [3] and in [4] was “Active” in each case. In addition, the Activity result was “Dose-dependent effect” in the series with Hs-578T [5]; “Dose-dependent effect” with SUM149PT [6]; “Non-toxic” with Mus musculus [16]; “Non-toxic” with Mus musculus [17]; “Non-toxic” with Mus musculus [18]; “Non-toxic” with Mus musculus [19]. For the same compound, the inhibition result in series [7] and in [8] was “inactive” in each case. Also, the outcome (in the series with Hs-578T [9]; in series [21]; in the series on SUM149PT [22]) was Active. In the series on Hs-578T [10], the outcome was inactive. Further, the Drug uptake result in series [11] is “Active”; in [12] it was “Not Active”. Besides, the inhibition in vivo at 10 mg/kg with A549 [13] is 68.7%; with A549 [14], 73.8%; in the series with A549 [15], 54.9%. In addition, the tumour growth inhibition (TGI) in series [20] was determined as 57%.
